Screens deposited in PubChem by several laboratories.
Only some compounds are listed: those with a hit (about 4.2% of all), similar ones and a draw of the others.
KCNQ1 pot: potentiators or activators of KCNQ1 channel, primary screen, cell-based, thallium flux, high-throughput. Potassium voltage-gated channel subfamily KQT member 1 (Homo sapiens), P51787. CHO-K1 KCNQ1, thallium flux FluxOR fluorescence; hits give high values. B-score at 10 µM. 310,000 compounds, 0.35% hits. AID 2648, 2010;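 active = fluorescence ratio B-score, a plate-corrected score, at least three library SD, with initial intensity B-score within 5 SD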
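Test system: CHO-K1 cells stably expressing KCNQ1 / Medium: assay buffer / Also added: depolarizing K+/Tl+ stimulus, K2SO4 and Tl2SO4 each 12.5 mM in 5x stock / Incubation: 90 min dye loading and 20 min compound exposure, both at room temperature / Signal: thallium influx via FluxOR fluorescence, kinetic imaging / Evaluation: B score of baseline-normalized fluorescence ratio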
Cl transport mod: KCC2 cotransporter modulators, thallium flux, primary screen, cell-based, HEK293 KCC2, FluoZin-2 fluorescence, MLSMR. Solute carrier family 12 member 5 (Homo sapiens), Q9H2X9. KCC2 cells, thallium flux FluoZin-2 fluorescence. B-score of Tl+ flux slope (higher = more flux/activation; lower = inhibition) at 10 µM. 190,000 compounds, 2.2% hits. AID 1456, 2008;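 active = thallium flux slope and its plate-corrected score both differing from the plate sample mean at a set confidence after two filtering rounds, in either direction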;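 note: slope of fluorescence scaled to starting intensity during 10 to 20 s after thallium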
KCNQ1 block: inhibitors of human KCNQ1 channel, primary screen, cell-based, thallium flux, high-throughput | CHO-K1 KCNQ1, FluxOR thallium flux fluorescence; hits give high values | B-score at 10 µM | 310,000 compounds, 1.3% hits | AID 2642, 2010;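 active = compounds whose thallium flux B-score, printed positive for inhibition, exceeds three library SD while starting fluorescence stays within three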;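 note: channel opened by potassium depolarization with thallium stimulus after 20 min compound exposure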
hERG protect: hERG rescue from dofetilide block, primary screen, cell-based, CHO-hERG, FluxOR thallium flux, dofetilide IC70; dofetilide IC70 present; activation (rescue from dofetilide block), less the hit threshold, % at 10 µM; 310,000 compounds, 0.51% hits;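 active = activation above the mean of controls blocked by dofetilide plus 5 SD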;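 note: thallium influx through hERG after potassium depolarization seen as dye fluorescence rise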
Mot1-301 SUMO: yeast Mot1-301 growth rescue at high temperature, primary screen, SUMOylation pathway inhibitor project, S. cerevisiae, ATP luminescence, 38.5C. S. cerevisiae Mot1-301 growth rescue; percent above DMSO median, 100 means doubled. growth rescue, % at 18.8 µM. 320,000 compounds, 1% hits. AID 2716, 2010;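 active = every valid replicate shows activation above 250% relative to neutral control wells; inactive = the rest, any valid replicate at or below 250%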;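 note: OY570 slx delta 5 strain wells were the positive control but not used for scaling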
AI-2 QS mod: Vibrio harveyi AI-2 quorum sensing modulators, primary screen, JMH597 strain, luminescence/OD600 ratio; Vibrio harveyi JMH597 AI-2 luminescence/OD600 ratio, 9 h; hits give low values; strain lacks LuxN and CqsS sensors; 0 = neutral-control median; activity change, % at 7.5 µM; 300,000 compounds, 0.4% hits; AID 2094, 2009; in the data active = activity change below about -75%, passing the limit was not always enough; inconclusive = no clear call, values can overlap the other calls;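 note: luminescence divided by OD600 gain over 9 h not by final OD600 alone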
KCC2 sec1: KCC2 modulators in sodium-free buffer, confirmation, cell-based, HEK293 KCC2, thallium flux, secondary assay. shares compounds with Cl transport mod. FluoZin2 fluorescence; hits give high values. normalised thallium flux (F/F0 slope) at 10 µM. 3,700 compounds, 15% hits;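 active = thallium flux slope above the same plate's solvent-only control mean plus 3 SD; inconclusive = the two replicate wells disagree; inactive = no significant difference from solvent-only control wells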
KCC2 bumet counter: thallium flux persisting under bumetanide in KCC2 cells, confirmation, counter-screen for KCC2 modulator project, cell-based, HEK293 KCC2, FluoZin2, secondary assay 3. shares compounds with Cl transport mod. HEK293-KCC2 + bumetanide/ouabain; hits give high values. normalized thallium flux at 10 µM. 3,700 compounds, 49% hits;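 active = thallium entry rate above the same plate's blocked-transporter control wells by more than 3 SD; inconclusive = the two repeat wells disagree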;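 note: raw slope of fluorescence over initial fluorescence between 10 and 20 s after thallium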
KCC2 sec2: KCC2 modulators without ouabain present, confirmation, cell-based, HEK293 KCC2, thallium flux, FluoZin2, secondary assay 2; 3,700 compounds, 23% hits; normalized thallium flux at 10 µM; AID 1715, 2009; thallium flux FluoZin2 fluorescence; actives lie on both sides; F/F0 rise rate, 10–20 s post-thallium; shares compounds with Cl transport mod;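 active = thallium flux slope more than 3 SD above or below the plate's solvent-only control mean, mostly below; inconclusive = the two repeat wells disagreed; inactive = no significant shift from solvent-only controls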;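 note: raw slope with 0.1% DMSO as baseline and bumetanide as block control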
HEK counter1: thallium flux modulation in parental HEK cells, confirmation, counter-screen for KCC2 modulator project, cell-based, counterscreen 1; HEK293 parental cells, thallium flux FluoZin2, ouabain; baseline-ratio fluorescence slope, 10–20 s after thallium; 3,700 compounds, 46% hits; thallium flux rate (normalised fluorescence) at 10 µM; shares compounds with Cl transport mod;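 active = thallium flux rate significantly above the same plate's solvent-only control wells, beyond their mean plus 3 SD; inconclusive = the two replicate wells gave conflicting results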
KCC2 retest ouab: KCC2 inhibitors and activators, ouabain retest, confirmation, HEK-KCC2 cells; shares compounds with Cl transport mod; HEK293-KCC2, thallium flux FluoZin2 fluorescence; bidirectional: low = inhibitor, high = activator; raw Tl+ flux slope (below DMSO = inhibition, above = activation) at 10 µM; 3,700 compounds, 48% hits; AID 1717, 2009;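 active = thallium flux slope beyond 3 SD from same-plate DMSO control mean in most replicates, usually higher, sometimes lower; inconclusive = repeat tests gave conflicting results; inactive = no significant difference from controls in most replicates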;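 note: slope of initial-normalized fluorescence between seconds 10 and 20 after thallium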
HEK counter2: native HEK Tl+ uptake effects, second counter-screen – HEK cells, counterscreen 2, counter-screen for KCC2 modulator project, confirmation; thallium flux slope at 10 µM; 3,700 compounds, 33% hits; shares compounds with Cl transport mod; HEK293 parental, thallium flux FluoZin-2 fluorescence slope;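 active = thallium flux slope above the same plate's solvent-control mean plus 3 SD in both duplicate wells; inconclusive = duplicate wells that disagreed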;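 note: run without ouabain in cells lacking the KCC2 cotransporter; slope of fluorescence scaled to its starting value between 10 and 20 s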
An asterisk follows results filed as active; i = inactive; ? = inconclusive; . = no result shown.

SMILES | KCNQ1 pot | Cl transport mod | KCNQ1 block | hERG protect | Mot1-301 SUMO | AI-2 QS mod | KCC2 sec1 | KCC2 bumet counter | KCC2 sec2 | HEK counter1 | KCC2 retest ouab | HEK counter2
O=C(c1ccccc1NS(=O)(=O)c1ccc(Cl)cc1)N1CCc2ccccc21 | i | 6.1* | i | -4 | 105 | 4 | 0.011 | 0.044* | 0.03 | 0.013* | 0.054* | 0.011*
Cc1n[nH]c(C)c1CCCOc1ccccc1 | i | . | i | 0 | 27 | 27 | . | . | . | . | . | .
CC(C)NC(=S)N/N=C/c1sc(N2CCCCC2)nc1-c1cccs1 | i | 3.1* | i | -3 | 17 | 22 | 0.011 | 0.011* | 0.034 | 0.0099* | 0.025 | 0.01
Cc1ccc(Nc2nc(-c3ccc(C)cc3)c(CC(=O)O)s2)cc1 | i | -3.2* | i | -8 | -4 | 16 | 0.0084 | 0.0091* | 0.029 | 0.0073 | 0.018 | 0.01
O=C(Oc1cc(=O)n2ccccc2n1)c1ccccc1 | i | -4.3* | i | -12 | -4 | 23 | 0.012* | 0.0074 | 0.028 | 0.0056* | 0.021 | 0.0095
CC(C1CC2CCC1C2)n1c(-c2ccco2)n[nH]c1=S (configuration not stated) | i | 21* | i | -4 | -14 | 1 | 0.017* | 0.07* | ? | 0.028* | 0.056* | 0.016*
O=C(c1ccccc1NS(=O)(=O)c1ccc(F)cc1F)N1CCCCC1 | . | . | . | . | 262 | . | . | . | . | . | . | .
Cc1ccc(C(=O)NC(=S)Nc2c(C)ccc3nsnc23)cc1 | i | 8.7* | i | -7 | 3 | -10 | 0.011 | 0.057* | 0.037 | 0.023* | 0.045* | 0.013*
O=C(C1CCCN(S(=O)(=O)c2cccc3nonc23)C1)N1CCC(Cc2ccccc2)CC1 (configuration not stated) | i | . | i | -6 | 455 | 18 | 0.0057 | ? | 0.024* | 0.0067 | ? | 0.01
COc1ccc(-c2nnn(CC(=O)NCc3ccc4c(c3)OCO4)n2)cc1OC | i | 0.011 | i | -13 | -15 | 20 | . | . | . | . | . | .
COc1ccc(C(=O)NNC(=S)NC(=O)C(C)(C)C)cc1 | i | 24* | i | -12 | 6 | 45 | 0.024* | 0.036* | ? | 0.043* | 0.042* | 0.014*
Cc1ccc(C(=O)CSc2nnc(-c3c[nH]c4ccccc34)o2)cc1 | i | . | i | -7 | 26 | 10 | . | . | . | . | . | .
